Calls of active or inactive are those of the source. The rule behind the calls is not given here.
What was measured:
Staphylococcus aureus [1] = experiment: Antibiofilm activity against 24 hrs preformed biofilm of Staphylococcus aureus ATCC 29213 assessed as biofilm viability at 16 ug/ml incubated for 24 hrs by crystal violet staining analysis (reference value: 18.9 1og10CFU); type: functional; conditions: dose 16 µg/ml
Escherichia coli [2] = experiment: Antibiofilm activity against 72 hrs preformed biofilm of Escherichia coli ATCC 25922 assessed as biofilm viability at 16 ug/ml incubated for 24 hrs by […] (reference value: 16.1 log10CFU); type: functional; conditions: dose 16 µg/ml
Procedure, shortened: (§1)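 E. coli from mid-log phase was diluted to ~10^5 CFU/mL in M9 medium with 0.02% casamino acids and 0.5% glycerol and formed biofilm without shaking for 72 h. Wells were PBS-washed, then treated with 2-128 µg/mL for 24 h at 37 °C; medium-only wells served as control. Cells were released with trypsin-EDTA and plated as tenfold dilutions. Viability was given as log10 CFU/well.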

Staphylococcus aureus [3] = experiment: Antibacterial activity against methicillin-resistant Staphylococcus aureus assessed as reduction in bacterial growth following incubation in MHB medium and meaured after incubation with compound for 20 to 24 hrs by agar plate method; type: functional; conditions: time 20-24 hrs
Procedure, shortened: (§2)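 Sheep plasma obtained by centrifuging defibrinated blood at 3500 rpm for 10 min; serum isolated in serum tubes. MRSA at 10^5 CFU/mL in 50% MHB plus 50% serum, plasma or blood, or in MHB alone. Compound dilutions (512 to 4 µg/mL, pre-mixing) added 50 µL to 150 µL bacteria, 37 °C for 20-24 h. Then 20 µL plated on MHA, 37 °C 20-24 h; MBC taken as no colonies. Two repeats.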

Escherichia coli [4] = experiment: Antibiofilm activity against Escherichia coli ATCC 25922 assessed as inhibition of biofilm formation incubated for 24 hrs by crystal violet staining assay; type: functional
Procedure, shortened: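 Twofold serial dilutions in MHB received 1:1000-diluted exponential-phase bacteria and were incubated 24 h at 37 °C. Wells were rinsed, stained with 0.1% crystal violet for 10 min and dissolved in ethanol, and OD540 was read. MBIC80 was the concentration inhibiting 80% of biofilm formation versus untreated wells, taken from dose-response curves.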

Staphylococcus aureus [5] = experiment: Antibacterial activity against methicillin-resistant Staphylococcus aureus assessed as reduction in bacterial growth following incubation in 50% MHB medium and 50% plasma and meaured after incubation with compound for 20 to 24 hrs by agar plate method; type: functional; conditions: time 20-24 hrs; procedure, shortened: as §2
Staphylococcus aureus [6] = experiment: Antibacterial activity against Staphylococcus aureus ATCC 29213 assessed as reduction in bacterial growth compound preincubated with 50% sheep plasma for 0 hrs followed by incubation for 20 to 24 hrs by agar plate method; type: functional; conditions: time 20-24 hrs
Procedure, shortened: (§3)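 Sheep plasma came from centrifuged defibrinated blood. Compound at 512 µg/mL in 50% water/50% plasma was preincubated at 37 °C for 0, 3 or 6 h, then serially diluted (256 to 4 µg/mL). Dilutions were mixed 1:3 with S. aureus suspension (10^5 CFU/mL) and incubated 20-24 h at 37 °C. MBC was taken as no colonies after 20 µL was plated on agar.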

Staphylococcus aureus [7] = experiment: Antibiofilm activity against 24 hrs preformed biofilm of Staphylococcus aureus ATCC 29213 assessed as biofilm viability at 64 ug/ml incubated for 24 hrs by crystal violet staining analysis (reference value: 18.9 1og10CFU); type: functional; conditions: dose 64 µg/ml
Staphylococcus aureus [8] = experiment: Bactericidal activity against early exponential phase of Staphylococcus aureus ATCC 29213 at 6X MIC measured after 6 hrs by time-kill kinetic assay; type: functional, organism-based
Procedure, shortened: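 An overnight culture was diluted 1:10,000 in MHB and shaken at 225 rpm and 37 °C for 2 h (early exponential phase), then exposed to compound. Samples taken at intervals were centrifuged, resuspended in PBS, plated as tenfold dilutions on MHA and incubated overnight at 37 °C. CFU/mL were counted. Biological replicates were run.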

Staphylococcus aureus [9] = experiment: Antibiofilm activity against 24 hrs preformed biofilm of Staphylococcus aureus ATCC 29213 assessed as biofilm viability at 4 ug/ml incubated for 24 hrs by crystal violet staining analysis (reference value: 18.9 1og10CFU); type: functional; conditions: dose 4 µg/ml
Staphylococcus aureus [10] = experiment: Resistance ratio of compound MIC for methicillin-resistant Staphylococcus aureus after 20 passages to compound MIC for methicillin-resistant Staphylococcus aureus after 16 to 20 hrs by CLSI-based broth microdilution method; type: functional
Procedure, shortened: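 Serial passaging: after each 24 h MIC assay, cells grown at 1/2 MIC were transferred and the MIC assayed again, for 20 passages. Done with S. aureus, E. coli and MRSA. MIC plotted against days of passage. Experiment repeated twice.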

HeLa [11] = experiment: Cytotoxicity against human HeLa cells assessed as cell morphology at 1 to 4 ug/mL incubated for 24 hrs by optical microscopy; type: cell-based; conditions: dose 1-4 µg/ml
Procedure, shortened: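 HeLa cells were kept in DMEM with 10% FBS at 37 °C and 5% CO2. Cells were seeded in 12-well plates, allowed to adhere overnight and exposed to 1, 2 or 4 µg/mL for 24 h. Untreated wells were the negative control and 0.1% Triton X-100 the positive control. After a PBS wash, morphology was imaged by inverted microscopy with a 10× objective. Three repeats.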

Staphylococcus aureus [12] = experiment: Antibacterial activity against Staphylococcus aureus ATCC 29213 assessed as reduction in bacterial growth compound preincubated with 50% sheep plasma for 3 hrs followed by incubation for 20 to 24 hrs by agar plate method; type: functional; conditions: time 20-24 hrs; procedure, shortened: as §3
HeLa [13] = experiment: Cytotoxicity against human HeLa cells assessed as viable cells by measuring increase in green fluorescence intensity at 1 to 4 ug/mL incubated for 24 hrs by calcein-AM/propidium iodide staining based fluorescence microscopy; type: cell-based; conditions: dose 1-4 µg/ml
Procedure, shortened: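 HeLa cells in 12-well plates were treated 24 h at 1, 2 or 4 µg/mL, with untreated and 0.1% Triton X-100 controls. Cells were stained with 2 µM calcein AM and 4.5 µM propidium iodide for 15 min at 37 °C and imaged by fluorescence microscopy (calcein 500-550 nm band-pass; PI 590-800 nm long-pass). Three repeats.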

Staphylococcus aureus [14] = experiment: Antibiofilm activity against 24 hrs preformed biofilm of Staphylococcus aureus ATCC 29213 assessed as biofilm viability at 8 ug/ml incubated for 24 hrs by crystal violet staining analysis (reference value: 18.9 1og10CFU); type: functional; conditions: dose 8 µg/ml
Staphylococcus aureus [15] = experiment: Antibiofilm activity against 24 hrs preformed biofilm of Staphylococcus aureus ATCC 29213 assessed as eradication of preformed biofilm incubated for 24 hrs by crystal violet staining assay; type: functional
Staphylococcus aureus [16] = experiment: Antibiofilm activity against 24 hrs preformed biofilm of Staphylococcus aureus ATCC 29213 assessed as biofilm viability at 2 ug/ml incubated for 24 hrs by crystal violet staining analysis (reference value: 18.9 1og10CFU); type: functional; conditions: dose 2 µg/ml
Staphylococcus aureus [17] = experiment: Antibacterial activity against Staphylococcus aureus ATCC 29213 assessed as reduction in bacterial growth compound preincubated with 50% sheep plasma for 6 hrs followed by incubation for 20 to 24 hrs by agar plate method; type: functional; conditions: time 20-24 hrs; procedure, shortened: as §3
Escherichia coli [18] = experiment: Antibiofilm activity against 72 hrs preformed biofilm of Escherichia coli ATCC 25922 assessed as biofilm viability at 128 ug/ml incubated for 24 hrs by […] (reference value: 16.1 log10CFU); type: functional; conditions: dose 128 µg/ml; procedure, shortened: as §1
Escherichia coli [19] = experiment: Antibiofilm activity against 72 hrs preformed biofilm of Escherichia coli ATCC 25922 assessed as biofilm viability at 32 ug/ml incubated for 24 hrs by […] (reference value: 16.1 log10CFU); type: functional; conditions: dose 32 µg/ml; procedure, shortened: as §1

SMILES: CCCCCCCCCCCN(C[C@H]1CN(c2ccc(N3CCOCC3)c(F)c2)C(=O)O1)C(=O)[C@@H](N)CCCCN.Cl.Cl
- Activity (Staphylococcus aureus [1]): 8.7 log10CFU
- Activity (Escherichia coli [2]): 7.1 log10CFU
- MBC (Staphylococcus aureus [3]): 128 µg/mL
- MBIC80 (Escherichia coli [4]): 61.9 µg/mL
- MBIC90 (Escherichia coli [4]): 72.6 µg/mL
- MBC (Staphylococcus aureus [5]): 128 µg/mL
- MBC (Staphylococcus aureus [6]): 64 µg/mL
- Activity (Staphylococcus aureus [7]): 5.9 log10CFU
- Activity (Staphylococcus aureus [8]): Active
- Activity (Staphylococcus aureus [9]): 12.9 log10CFU
- Ratio (Staphylococcus aureus [10]): 2
- Activity (HeLa [11]): Non-Toxic
- MBC (Staphylococcus aureus [12]): 64 µg/mL
- Activity (HeLa [13]): Non-Toxic
- Activity (Staphylococcus aureus [14]): 9.9 log10CFU
- MBEC (Staphylococcus aureus [15]): 64 µg/mL
- MBEC80 (Staphylococcus aureus [15]): 50.2 µg/mL
- MBEC90 (Staphylococcus aureus [15]): 59.8 µg/mL
- Activity (Staphylococcus aureus [16]): 13.9 log10CFU
- MBC (Staphylococcus aureus [17]): 64 µg/mL
- Activity (Escherichia coli [18]): 5.3 log10CFU
- Activity (Escherichia coli [19]): 6.1 log10CFU

From ChEMBL document CHEMBL4673214, “Synthesis and antibacterial bioactivities of cationic deacetyl linezolid amphiphiles” (Eur J Med Chem, 2018)
